{"source": "ChEMBL document CHEMBL4177589", "about": "“In silico analysis and in vitro evaluation of immunogenic and immunomodulatory properties of promiscuous peptides derived from Leishmania infantum eukaryotic initiation factor” (2017)", "key": {"BMDC [1]": {"test_system": "BMDC", "assay": "Immunomodulatory activity in LPS stimulated BALB/c mouse bone marrow-derived dendritic cells assessed as increase in IL-12 level at 10 ug/ml after 24 hrs by FACS analysis (reference value: 44%)", "assay_type": "functional"}, "Splenocyte": {"test_system": "Splenocyte", "assay": "Induction of cell proliferation in splenocytes isolated from BALB/c mouse infected with Leishmania major MRHO/SU/59/P, zymodeme LV39 assessed as increase in [3H]-thymidine incorporation at 1 to 10 ug/ml […] and measured after 18 hrs by liquid scintillation counter method", "assay_type": "functional, cell-based", "procedure,_shortened": "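Female BALB/c mice were infected subcutaneously with 2×10^6 stationary-phase L. major promastigotes. Splenocytes were taken one month later and plated in triplicate at 2×10^6 cells/mL with peptide at 1, 5 or 10. Cultures ran 96 h at 37°C, 5% CO2, with 3H-thymidine (2 µCi/mL) added for the last 18 h and read by scintillation. The result is Δcpm against medium wells; Δcpm >2000 with SI >2 counted as positive.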"}, "BMDC [2]": {"test_system": "BMDC", "assay": "Immunomodulatory activity in LPS stimulated BALB/c mouse bone marrow-derived dendritic cells assessed as increase in IL-4 level at 10 ug/ml after 24 hrs by FACS analysis (reference value: 48%)", "assay_type": "functional"}, "BMDC [3]": {"test_system": "BMDC", "assay": "Immunomodulatory activity in LPS stimulated BALB/c mouse bone marrow-derived dendritic cells assessed as increase in IFN-gamma level at 10 ug/ml after 24 hrs by FACS analysis (reference value: 20%)", "assay_type": "functional"}, "BMDC [4]": {"test_system": "BMDC", "assay": "Immunomodulatory activity in […] mouse bone marrow-derived dendritic cells assessed as increase in IL-12 level at 10 ug/ml after 24 hrs by FACS analysis", "assay_type": "functional, cell-based"}, "BMDC [5]": {"test_system": "BMDC", "assay": "Immunomodulatory activity in […] mouse bone marrow-derived dendritic cells assessed as increase in IL-10 level at 10 ug/ml after 24 hrs by FACS analysis", "assay_type": "functional, cell-based"}, "BMDC [6]": {"test_system": "BMDC", "assay": "Immunomodulatory activity in […] mouse bone marrow-derived dendritic cells assessed as up-regulation of co-stimulatory molecules at 10 ug/ml after 24 hrs by FACS analysis", "assay_type": "functional, cell-based"}, "BMDC [7]": {"test_system": "BMDC", "assay": "Immunomodulatory activity in LPS stimulated BALB/c mouse bone marrow-derived dendritic cells assessed as increase in surface CD80 expression at 10 ug/ml after 24 hrs by FACS analysis (reference value: 26%)"}, "BMDC [8]": {"test_system": "BMDC", "assay": "Immunomodulatory activity in LPS stimulated BALB/c mouse bone marrow-derived dendritic cells assessed as up-regulation of TNF-alpha mRNA expression at 10 ug/ml after 2 to 12 hrs by qPCR analysis", "assay_type": "functional, cell-based", "procedure,_shortened": "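Day-9 BM-DCs (5×10^6 per group) were cultured with peptide for 2, 6 and 12 h, with LPS and medium controls. TNF-α mRNA was measured by RT and semi-quantitative PCR, and products were run on 2% agarose gels. Band densitometry was normalised to β-actin and given as arbitrary units, from three independent experiments.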"}, "BMDC [9]": {"test_system": "BMDC", "assay": "Immunomodulatory activity in LPS stimulated BALB/c mouse bone marrow-derived dendritic cells assessed as increase in surface CD86 expression at 10 ug/ml after 24 hrs by FACS analysis (reference value: 58%)"}, "BMDC [10]": {"test_system": "BMDC", "assay": "Immunomodulatory activity in LPS stimulated BALB/c mouse bone marrow-derived dendritic cells assessed as increase in IL-10 level at 10 ug/ml after 24 hrs by FACS analysis (reference value: 27%)", "assay_type": "functional"}}, "note": "Calls of active or inactive are those of the source. The rule behind the calls is not given here."}
{"substance": "H-PKDIQVALFSATMPEEVL-OH", "values": [{"measurement": "Activity", "setting": "BMDC [1]", "value": "inactive"}, {"measurement": "Activity", "setting": "Splenocyte", "value": "Active"}]}
{"substance": "H-TRELALQTAEVISRIGE-OH", "values": [{"measurement": "Activity", "setting": "BMDC [1]", "value": "inactive"}, {"measurement": "Activity", "setting": "Splenocyte", "value": "Active"}]}
{"substance": "H-IQQRAIAPFTRGGDII-OH", "values": [{"measurement": "Activity", "setting": "BMDC [1]", "value": 65, "unit": "%"}, {"measurement": "Activity", "setting": "BMDC [2]", "value": 64, "unit": "%"}, {"measurement": "Activity", "setting": "BMDC [3]", "value": 40, "unit": "%"}, {"measurement": "Activity", "setting": "BMDC [4]", "value": "Active"}, {"measurement": "Activity", "setting": "BMDC [5]", "value": "Active"}, {"measurement": "Activity", "setting": "BMDC [6]", "value": "Active"}, {"measurement": "Activity", "setting": "BMDC [7]", "value": 43, "unit": "%"}, {"measurement": "Activity", "setting": "BMDC [8]", "value": "Active"}, {"measurement": "Activity", "setting": "Splenocyte", "value": "Active"}, {"measurement": "Activity", "setting": "BMDC [9]", "value": 77, "unit": "%"}, {"measurement": "Activity", "setting": "BMDC [10]", "value": 43, "unit": "%"}]}
{"substance": "H-KPSSIQQRAIAPFTRGG-OH", "values": [{"measurement": "Activity", "setting": "BMDC [1]", "value": "inactive"}, {"measurement": "Activity", "setting": "Splenocyte", "value": "Active"}]}
{"substance": "H-FLDDQPGVRPIPSFDDM-OH", "values": [{"measurement": "Activity", "setting": "BMDC [1]", "value": "inactive"}, {"measurement": "Activity", "setting": "Splenocyte", "value": "Active"}]}
